Experimental data of several laboratories.
Protocols differ between the studies behind these lines.
Target: Phosphorylase b kinase gamma catalytic chain, liver/testis isoform (PHKG2, Homo sapiens, UniProt P15735)
Sequence (P15735 1-406, as in one of the studies): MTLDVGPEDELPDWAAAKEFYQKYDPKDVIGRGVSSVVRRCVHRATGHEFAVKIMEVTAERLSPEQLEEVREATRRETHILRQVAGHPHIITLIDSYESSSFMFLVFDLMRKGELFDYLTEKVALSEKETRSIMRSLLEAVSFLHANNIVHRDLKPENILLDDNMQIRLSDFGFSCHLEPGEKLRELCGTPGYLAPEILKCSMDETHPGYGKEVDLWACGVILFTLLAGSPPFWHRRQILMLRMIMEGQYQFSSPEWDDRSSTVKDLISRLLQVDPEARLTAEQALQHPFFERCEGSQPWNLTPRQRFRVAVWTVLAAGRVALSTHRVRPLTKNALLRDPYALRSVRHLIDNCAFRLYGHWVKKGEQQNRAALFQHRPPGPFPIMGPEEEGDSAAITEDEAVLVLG

The remaining binding of `O=C(Nc1cccnn1)N1CC(C/C=C/c2cncc(Oc3ccc(C(F)(F)F)cn3)n2)C1` is reported as 100% (cell-free assay; competition with immobilised ligand; 1 µM).
`Cc1cc(NC(=O)c2cccc3cc(-c4cccc5[nH]nc(N)c45)ccc23)ccc1F` gave an activity vs control of 87% (enzyme activity; inhibitor; 0.1 µM).
The remaining binding of `CCc1ccccc1C(=O)Nc1n[nH]c2c(C)c(F)c(C3C(C#N)=C(C)N(C)C(C)=C3C#N)cc12` is reported as 81% (cell-free assay; competition with immobilised ligand; 1 µM).
With `CCN(CC)CCNC(=O)c1c(C)[nH]c(/C=C2\C(=O)Nc3ccc(F)cc32)c1C` the inhibition was 101% (enzyme activity; inhibitor; 10 µM).
For `COc1cc2ncnc(Nc3ccc(Oc4ccccc4)c(C)c3C)c2cc1OC`, the inhibition was 2% (enzyme activity; inhibitor; 1 µM).
With `Cc1ccc(C(=O)NCc2ccsc2)cc1C#Cc1cn(C(C)C)c2ncnc(N)c12` the activity vs control was 110% (enzyme activity; inhibitor; 1 µM).
The remaining signal of `Cc1ccc(NC(=O)c2ccc(C)c(C(F)(F)F)c2)cc1C#Cc1nn(C2CCC(O)CC2)c2ncnc(N)c12` (stereo not shown) is reported as 113% (cell-free assay; 10 µM).
With `O=C(Nc1cnn(-c2csc(C(=O)NC3COC3)c2)c1)Nc1ccccc1Cl` the remaining activity was 101% (enzyme activity; inhibitor; 5 µM).
For `CNc1cc(Oc2cc(C(=O)Nc3cc(N4CCN(C)CC4)cc(C(F)(F)F)c3)ccc2C)ncn1`, the inhibition was -18.1% (target engagement in cells; inhibitor; chemoproteomics; Huh-7; 1 µM).
With `CCCCN(CCCC)C(=O)CN1C[C@@H](c2cc(OC)c3c(c2)OCO3)[C@H](C(=O)O)[C@H]1CC(C)(C)CCC` the remaining binding was 100% (cell-free assay; competition with immobilised ligand; 1 µM).
For `COc1ccc(COc2ccc(Cc3cnc(N)nc3N)cc2OC)cc1`, the remaining signal was 106% (cell-free assay; 0.5 µM).
With `Cc1cnc(NC2CCOCC2)nc1-n1cnc(C(=O)NC(CN)c2cc(F)cc(Cl)c2)c1` (stereo not shown) the remaining activity was 97% (enzyme activity; inhibitor; radiometric; 1 µM).
`Nc1ncnc2occ(-c3ccc(NC(=O)Nc4cc(C(F)(F)F)ccc4F)cc3)c12` has a remaining signal of 53% (cell-free assay; inhibitor; 20 µM).
With `CCC(=O)N[C@@H]1CC[C@H](C(=O)N(C)c2ccc(-c3nc4ccccc4o3)cc2)C1` the remaining binding was 100% (cell-free assay; competition with immobilised ligand; 1 µM).
With `CNC(=O)c1cc(Oc2ccc(NC(=O)Nc3ccc(Cl)c(C(F)(F)F)c3)cc2)ccn1` the remaining signal was 91.3% (cell-free assay; 0.5 µM).
The remaining activity of `Cc1sc(C(=O)NC2COC2)cc1-n1cc(NC(=O)Nc2c(F)cccc2Cl)cn1` is reported as 88.5% (enzyme activity; inhibitor; 10 µM).
`CC(C)(C)c1nc(-c2cccc(NS(=O)(=O)c3c(F)cccc3F)c2F)c(-c2ccnc(N)n2)s1` gave a remaining activity of 88% (enzyme activity; inhibitor; radiometric; 1 µM).
For `CC(=O)N1CCC(c2ccc(C(=O)NC3=NCCN3)cc2C(F)(F)F)CC1`, the remaining binding was 100% (cell-free assay; competition with immobilised ligand; 1 µM).
`Cc1ccc(Nc2nccc(N(C)c3ccc4c(C)n(C)nc4c3)n2)cc1S(N)(=O)=O` has an inhibition of -4% (enzyme activity; inhibitor; 0.3 µM).
For `COc1ccc2c(c1)O[C@H](c1ccc(OC)c(OC)c1)C[C@@H]2NC(=O)C1(c2ccc3c(c2)OC(F)(F)O3)CC1`, the remaining binding was 93% (cell-free assay; competition with immobilised ligand; 1 µM).
For `c1ccc(CNc2nc(N3CCOc4ccccc43)nc3c2CCCC3)cc1`, the inhibition was -2.7% (target engagement in cells; inhibitor; chemoproteomics; 20 mM).
`O=C1Nc2ccc(Cl)cc2C1=Cc1cc(Cl)c(O)c(Cl)c1` has a remaining signal of 98.4% (cell-free assay; 0.5 µM).
With `COCCOc1nc(-c2ccc(Cl)nc2)nc2c1CN(C(=O)c1ncn3ccccc13)CC2` the remaining binding was 100% (cell-free assay; competition with immobilised ligand; 0.1 µM).
For `CCCCNc1ncc2c(-c3ccc(F)cc3)nn(C[C@H]3CC[C@H](N)CC3)c2n1`, the inhibition was -3.3% (target engagement in cells; inhibitor; chemoproteomics; 20 mM).
`CS(=O)(=O)CCNCc1ccc(-c2ccc3ncnc(Nc4ccc(OCc5cccc(F)c5)c(Cl)c4)c3c2)o1` gave a remaining signal of 99.5% (cell-free assay; 0.5 µM).
The remaining binding of `CC(=O)N1CCC(c2ccc(C(=O)NC(=N)N)cc2C(F)(F)F)CC1` is reported as 100% (cell-free assay; competition with immobilised ligand; 1 µM).
For `Nc1nc(Nc2ccc(S(N)(=O)=O)cc2)nn1C(=O)c1c(F)cccc1F`, the remaining signal was 102% (cell-free assay; 0.5 µM).
For `CCCS(=O)(=O)Nc1ccc(F)c(C(=O)c2c[nH]c3ncc(-c4ccc(Cl)cc4)cc23)c1F`, the inhibition was less than 10% (enzyme activity; inhibitor; 1 µM).
